SIRT5 block: inhibitors of human sirtuin-5 desuccinylase | inhibition, % at 15 µM | AID 652115 | Q9NXA8 | Purified SirT5, succinyl-peptide AMC, trypsin-coupled fluorescence | actives 1.1% (n = 330,000); in the data active = inhibition above about 15%; inconclusive = no clear call, values can overlap the other calls
Target sequence (Q9NXA8 whole entry, looked up): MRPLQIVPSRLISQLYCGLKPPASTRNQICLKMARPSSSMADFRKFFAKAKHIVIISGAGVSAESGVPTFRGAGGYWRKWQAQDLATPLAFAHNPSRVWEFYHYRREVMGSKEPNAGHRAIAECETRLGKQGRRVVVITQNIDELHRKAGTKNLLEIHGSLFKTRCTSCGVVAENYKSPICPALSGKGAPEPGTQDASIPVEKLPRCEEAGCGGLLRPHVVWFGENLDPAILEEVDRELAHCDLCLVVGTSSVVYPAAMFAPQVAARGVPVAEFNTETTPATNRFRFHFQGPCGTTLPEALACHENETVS
MLL AF4-AF9 inh: inhibitors of human MLL-AF4/AF9 interaction; inhibition, % at 10 µM; AlphaScreen, biotin-AF4 peptide binding to FLAG-AF9; P42568; actives 0.47% (n = 350,000);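 active = every replicate reaching a set inhibition limit, whatever the replicate mean, cut at about 25% in these data; inconclusive = mean inhibition reaches that limit but some replicates miss it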
S100A4 inh HTS: S100A4-myosin IIA interaction inhibition; P26447; S100A4/TAMRA-MyoIIA peptide fluorescence polarization; inhibition, % at 10.7 µM; actives 0.14% (n = 360,000); AID 652163;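 active = mean inhibition of at least 70% across replicates, with every replicate also reaching that level; inconclusive = mean inhibition reaches 70% but some replicates fall short; inactive = mean inhibition below 70%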
Target sequence (P26447 whole entry, looked up): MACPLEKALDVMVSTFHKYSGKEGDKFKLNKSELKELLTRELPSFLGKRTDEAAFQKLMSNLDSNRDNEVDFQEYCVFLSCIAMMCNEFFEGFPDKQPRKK
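Test system: S100A4 monomer protein. Medium: HEPES buffer with Ca2+, pH 7.2. Reagent: fluorescent myosin IIA peptide, 5 nM. Compound dosing: single-point compound testing. Timing: 5 min between mix addition and reading. Benchmarks: DMSO neutral and TFP positive wells.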
CaV13 FRET inh: Disruptors of the CACNA1D IQ motif to Ca2+-dependent inactivation inhibitor domain association, primary screening, Förster resonance energy transfer in intact living …; actives 0.098% (n = 340,000); inhibition, % at 12.3 µM; HEK cells, CFP/YFP FRET ICDI-IQ, plate reader, 10 min; percent FRET-ratio fall versus neutral wells;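 active = mean replicate inhibition of at least 30% and at least 1% of replicates passing that level; inconclusive = only one of the two criteria is met; inactive = neither criterion is met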
DENV2 CPE rescue: inhibitors of DENV2 cytopathic effect | CPE inhibition, % at 9.99 µM | actives 1.7% (n = 350,000) | DENV2-infected cells, cytopathic effect rescue, plate reader; in the data active = CPE inhibition above about 20%, passing the limit was not always enough; inconclusive = no clear call, values can overlap the other calls; tested in BHK-21 cells
Hits are given with their value; 0 = inactive; ? = inconclusive; - = no result shown. Sampled rows, rich in hits. Any-hit rate of the full collection: about 2.7%.

SMILES	SIRT5 block	MLL AF4-AF9 inh	S100A4 inh HTS	CaV13 FRET inh	DENV2 CPE rescue
CN(C)CC(=O)Nc1ccc2c(c1)[C@@H]1C[C@@H](CC(=O)NCC3CC3)O[C@H](CO)[C@@H]1O2	0	0	0	-	0
O=C(NC[C@H]1[C@H](c2ccccc2)[C@@H](CO)N1Cc1cccnc1)c1ccccn1	0	0	0	-	37.9
C[C@@H]1CN([C@@H](C)CO)C(=O)c2cccc(NS(=O)(=O)c3ccccc3)c2O[C@@H]1CN(C)C(=O)Nc1ccc(F)cc1	0	0	0	-	0
C[C@H]1CCCCO[C@H](CN(C)Cc2ccc(Cl)c(Cl)c2)[C@@H](C)CN([C@@H](C)CO)C(=O)c2cc(NC(=O)c3ccccc3)ccc2O1	0	0	0	-	0
CC(C)(C)Nc1scc(-c2ccccc2)[n+]1-c1ccccc1	0	28	0	0	0
COCC(=O)N1C[C@H](C)[C@@H](OC)CN(C)C(=O)c2cc(NC(=O)C3CCC3)ccc2OC[C@H]1C	0	0	0	-	0
O=C(O)CC1S/C(=N/N=C/C2CC=CCC2)NC1=O (configuration not stated)	111.8	0	0	0	0
COc1cccc(-c2ccc3c(c2)O[C@@H](CN(C)C(=O)c2ccccc2F)[C@H](C)CN([C@@H](C)CO)S3(=O)=O)c1	20.1	0	0	-	0
COc1ccc(-n2nc([N+](=O)[O-])c(=NCc3ccc4c(c3)OCO4)n2O)cc1	-	0	0	0	32
CCC(=O)N1CC2(C1)[C@@H](c1ccc(-c3ccc(F)cc3)cc1)[C@@H](CO)N2S(C)(=O)=O	0	0	0	-	0
C[C@@H]1CN([C@@H](C)CO)C(=O)Cc2cc(NC(=O)Nc3ccccc3)ccc2O[C@@H]1CN(C)C(=O)Nc1ccccc1	-	0	0	-	0
CCCC#Cc1ccc([C@H]2[C@@H](CO)N3CCCCN(Cc4cncnc4)C[C@@H]23)cc1	0	0	0	-	0
CN1/C(=C/C(=S)NC(=O)C2CCC2)C(C)(C)c2ccccc21	15.0	0	0	0	0
O=C(N[C@H]1CC[C@@H](CCNS(=O)(=O)c2ccc(F)cc2)O[C@H]1CO)C1CCCC1	0	0	0	-	21
O=C(O)CCN1CCc2ccccc21	-	-	-	0	-
Cc1noc(C)c1S(=O)(=O)Nc1ccc2c(c1)C(=O)N([C@@H](C)CO)C[C@@H](C)[C@H](CN(C)S(=O)(=O)c1cn(C)cn1)OCCCC[C@@H](C)O2	0	0	0	-	37
Cc1ccc(S(=O)(=O)Nc2cccc3c2O[C@H](CN(C)S(=O)(=O)c2ccc(C)cc2)[C@@H](C)CN([C@@H](C)CO)C3=O)cc1	0	0	0	-	?
Nc1ccc2nc(-c3cccc(-c4nc5ccc(N)cc5[nH]4)c3)[nH]c2c1	17.2	0	0	0	0
Cc1ccccc1S(=O)(=O)NCC[C@@H]1CC[C@@H](NC(=O)C2CCCC2)[C@@H](CO)O1	0	0	0	0	0
CC(C)NC(=O)N[C@H]1CC[C@@H](CC(=O)NC2Cc3ccccc3C2)O[C@@H]1CO	0	0	0	-	0
CCn1nc(C(=O)OCC(=O)N(CCC#N)c2ccccc2)c2ccccc2c1=O	0	0	0	0	75.2
COc1ccc(-c2sc(Nc3ccccc3)n[n+]2-c2ccc(F)cc2)cc1Br	-	0	0	0	?
CCOC(=O)C1=CCN(S(=O)(=O)c2ccc(Br)cc2)C1c1cccc(F)c1 (configuration not stated)	0	0	0	0	0
Nc1c(C(=O)c2ccccc2)sc2nsc(SCCN3CCCC3)c12	0	0	0	0	57
CCCC(=O)Nc1ccc2c(c1)c1ccccc1n2CC	0	0	0	0	0
C[C@H](O)C#Cc1ccc2c(c1)O[C@@H](CN(C)CC1CCOCC1)[C@@H](C)CN([C@H](C)CO)S2(=O)=O	-	-	-	-	0
CCNC(=O)C[C@H]1CC[C@H]2[C@@H](COC[C@H](O)CN2C(=O)CC)O1	0	0	0	-	0
CCC(=O)N1[C@@H](C#N)[C@H](c2ccccc2-c2ccccc2)[C@@H]1CO	0	0	0	-	47
COc1ccc(S(=O)(=O)N(C)C[C@@H]2Oc3ccc(NC(=O)Nc4c(C)noc4C)cc3CC(=O)N([C@@H](C)CO)C[C@@H]2C)cc1	0	0	0	-	0
